Assay results as given in ChEMBL document CHEMBL1147827, “A pyrimidine-pyrazolone nucleoside chimera with potent in vitro anti-orthopoxvirus activity” (Bioorg Med Chem Lett, 2006).

Experiments:
HFF = assay: Cytotoxicity against human HFF cells by neutral red uptake; format: functional
Procedure, shortened: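 Uninfected HFF cells in 96-well plates were exposed to various drug concentrations for 7 days, then stained with neutral red.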

Vaccinia virus = assay: Antiviral activity against Vaccinia virus Copenhagen in HFF cells assessed as reduction in plaque formation; format: functional, organism-based; conditions: Orthopoxvirus vaccinia
Cowpox virus [1] = assay: Antiviral activity against Cowpox virus Brighton in HFF cells assessed as reduction in cytopathogenicity; format: functional, organism-based
Cowpox virus [2] = assay: Antiviral activity against Cowpox virus Brighton in HFF cells assessed as reduction in plaque formation; format: functional, organism-based

Compound: Nc1ccn(C[C@@H](CO)OCP(=O)(O)O)c(=O)n1 [CIDOFOVIR]
- CC50 (HFF): > 317 µM
- EC50 (Vaccinia virus): 20 µM
- EC50 (Cowpox virus [1]): 7.1 µM

Compound: CC(=O)OC[C@H]1O[C@@H](n2cc(/C=C3\C(=O)N(c4ccccc4)N=C3C)c(=O)[nH]c2=O)C[C@@H]1OC(C)=O
- EC50 (Cowpox virus [2]): 48 µM
- CC50 (HFF): > 252 µM
- EC50 (Vaccinia virus): 56 µM
- EC50 (Cowpox virus [1]): 33.7 µM
